Screening results deposited in PubChem BioAssay by several laboratories.
Compounds with a hit are over-represented: about 2.3% of the library has one in this group of screens.
NR2E3 ag-1: agonists of human nuclear receptor NR2E3; Q9Y5X4; GST-NR2E3/biotin-RetCOR TR-FRET, 1536-well; inhibition of corepressor binding, % at 4.78 µM; 320,000 compounds, 0.12% hits; AID 2300;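 active means percent inhibition above the cutoff of mean plus 3 SD of all tested compounds, set per screening campaign, cut at about 20% in these data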;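 further: 0% = DMSO wells and 100% = biotin wells as full block of FRET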
Target sequence (Q9Y5X4 whole entry, looked up): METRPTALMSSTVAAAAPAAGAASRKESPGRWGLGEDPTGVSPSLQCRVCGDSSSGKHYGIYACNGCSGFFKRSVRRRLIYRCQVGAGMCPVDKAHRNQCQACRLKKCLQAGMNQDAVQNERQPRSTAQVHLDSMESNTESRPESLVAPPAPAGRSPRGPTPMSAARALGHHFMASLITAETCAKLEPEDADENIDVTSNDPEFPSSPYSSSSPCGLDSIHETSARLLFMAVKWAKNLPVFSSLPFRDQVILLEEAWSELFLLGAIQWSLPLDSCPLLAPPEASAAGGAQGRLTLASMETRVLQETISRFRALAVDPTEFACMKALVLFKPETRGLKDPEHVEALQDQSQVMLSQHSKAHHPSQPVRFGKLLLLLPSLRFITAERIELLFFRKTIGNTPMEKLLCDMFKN
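Test system – NR2E3–RetCOR corepressor complex · Quantity – NR2E3 fusion 1.35 nM · Buffer or medium – Tris pH 7.5 · Incubation – Compound–protein incubation for 5 h at 4 °C · Technique – TR-FRET, Eu(K)-anti-GST donor, streptavidin-D2 acceptor, ex 340, em 617/671 nm · Evaluation – percent inhibition of 671/617 nm emission ratio versus biotin and DMSO controls · Plate – 1536-well format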
CHT PAM: human CHT allosteric activation; Q9GZV3; CHT-expressing cells, membrane potential dye, choline EC20; hits give high values; LV-AA mutant CHT in HEK293 cells; B-score at 10 µM; 310,000 compounds, 0.49% hits; AID 488977;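 active means initial fluorescence not abnormally high and integrated response B-score, plate-corrected, over 3 SD above library mean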
COUP-TFII inh: NR2F2 (human) inhibition, primary screen. inhibition, % at 8.6 µM. P24468. HEK293T NGFI-A luciferase reporter, luminescence. 370,000 compounds, 0.7% hits;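 active means inhibition above a per-plate cutoff, mean inhibition of test wells between control levels plus 3 SD, cut at about 38% in these data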;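 further: cells cotransfected with COUP-TFII expression vector driving the NGFI-A reporter; 0% = median of COUP-TF2 test wells and 100% = reporter-only cells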
GalR3 antag: human GalR3 antagonism. O60755. HEK293 GalR3-CNG cAMP membrane potential fluorescence; galR3 body fused to GalR1 C-terminus. inhibition, % at 3 µM. 360,000 compounds, 0.44% hits. AID 651719;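 active means inhibition above the screen-wide average plus 3 SD, cut at about 13% in these data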;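 further: forskolin and galanin both at EC90 stimulate the cells; cAMP rise reported by CNG channel membrane potential dye signal; 0% = forskolin plus galanin with DMSO and 100% = forskolin alone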
Target sequence (O60755 1-299 limits assumed): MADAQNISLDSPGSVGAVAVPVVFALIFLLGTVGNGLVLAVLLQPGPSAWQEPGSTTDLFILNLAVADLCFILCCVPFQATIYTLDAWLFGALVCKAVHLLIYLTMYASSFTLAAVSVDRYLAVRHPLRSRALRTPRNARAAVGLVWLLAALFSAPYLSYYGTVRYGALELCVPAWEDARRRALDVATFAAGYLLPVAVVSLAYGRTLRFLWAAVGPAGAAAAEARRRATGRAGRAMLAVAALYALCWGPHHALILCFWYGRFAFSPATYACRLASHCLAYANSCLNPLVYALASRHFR
NR2E3 ag-2: human photoreceptor-specific nuclear receptor agonism. Q9Y5X4. CHO-S Gal4-NCOR/VP16-NR2E3 two-hybrid, luciferase. inhibition of corepressor binding, % at 3.98 µM. 360,000 compounds, 0.35% hits. AID 602229;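 active means inhibition above the mean of all tested compounds plus 3 SD, cut at about 70% in these data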;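 further: 0% = DMSO with NR2E3 transfected cells and 100% = cells lacking NR2E3 construct; higher means lower luciferase signal from less NR2E3 corepressor binding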
CHT inh: inhibits the human high affinity choline transporter; AID 488975; 310,000 compounds, 0.86% hits; B-score at 10 µM; CHT-expressing cells, membrane potential dye, choline response; hits give low values;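 active means B-score over 3 SD under the library average, and starting fluorescence ratio not unusually high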;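 further: choline stimulus applied at its EC90 after an EC20 pre-addition; B-score computed on integrated fluorescence ratio after choline addition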
CHT block conf: human CHT inhibition, confirmatory screen; CHT-expressing cells, choline membrane potential dye; LV-to-AA substituted CHT, HEK293 cells; AID 493221; CHT activity remaining % of control (hits give low values), % at 10 µM; shares compounds with CHT inh; 2,400 compounds, 70% hits;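 active means choline transporter activity left, mean of duplicates at 10 µM, below buffer-only control mean minus 3 SD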;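 further: depolarization triggered by choline at its EC90 following an EC20 pre-addition; 0% = hemicholinium-3 full block and 100% = buffer-only control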
HEK293 CHT ctr: CHT inhibitor counter-screen hit in parental HEK293 cells | shares compounds with CHT inh | membrane potential dye, choline response; active = decrease or increase beyond buffer ±3SD | membrane potential ratio readout (active if shifted either direction beyond buffer ±3SD; no single direction) at 10 µM | 2,400 compounds, 4% hits;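 further: parental cells lack the transporter so any hit is non-specific; ratio is peak minus trough fluorescence over baseline after EC90 choline challenge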
* = called active by the depositor.

Screening O=c1[nH]ncc(N2CCCC2)c1Cl returned NR2E3 ag-1 1.6, CHT PAM inactive, COUP-TFII inh 17.8, GalR3 antag -5.0, NR2E3 ag-2 -13.9, CHT inh -9.96*, CHT block conf 41.9%* and HEK293 CHT ctr inactive.
CCn1cc(C(=O)NCCCN2CCC(C)CC2)c(=O)c2cc(S(=O)(=O)N(C)C3CCCCC3)ccc21 was read as NR2E3 ag-1 -1.5, CHT PAM inactive, COUP-TFII inh -3.5, GalR3 antag -0.4, NR2E3 ag-2 -23.5, CHT inh -6.49*, CHT block conf 38.7%* and HEK293 CHT ctr inactive.
For CC1(C)COCN1S(=O)(=O)c1ccc(C(=O)Nc2nnc(-c3ccc(Cl)s3)o2)cc1 the results were NR2E3 ag-1 2.4, CHT PAM inactive, CHT inh -5.78*, CHT block conf 50.1%* and HEK293 CHT ctr inactive.
O=C(C1CCC1)n1ccc2ccc(-c3ccc4ccn(Cc5ccccc5)c4c3)cc21 was read as COUP-TFII inh 4.9.
`COc1ccc(N=Cc2cc(Cc3ccccc3Cl)cc([N+](=O)[O-])c2O)cc1OC` gave NR2E3 ag-1 -0.2, CHT PAM inactive, NR2E3 ag-2 27.1, CHT inh -5.97*, CHT block conf inactive and HEK293 CHT ctr inactive.
For O=C(CCc1nnc(Cc2ccc(-c3ccccc3)cc2)o1)N1CCCC1 the results were NR2E3 ag-1 4.4, CHT PAM inactive, COUP-TFII inh -5.9, GalR3 antag -7.3, NR2E3 ag-2 15.0, CHT inh -5.42*, CHT block conf 45.5%* and HEK293 CHT ctr inactive.
CC(C)c1cc(C(=O)NNC(=S)NC2CCCCC2)cs1 was read as NR2E3 ag-1 0.1, CHT PAM inactive, COUP-TFII inh 28.8, GalR3 antag -0.3, NR2E3 ag-2 -50.9, CHT inh -5.55*, CHT block conf 66.2%* and HEK293 CHT ctr inactive.
Nc1ccc(C#Cc2ccc3sc4ccccc4c(=O)c3c2)cc1 was read as NR2E3 ag-1 5.1, CHT PAM inactive, COUP-TFII inh -67.7, GalR3 antag 1.5, NR2E3 ag-2 -103.8 and CHT inh inactive.
For CCOc1ccccc1N1CCN(C2=C(NS(=O)(=O)c3cccs3)C(=O)c3ccccc3C2=O)CC1 the results were NR2E3 ag-1 0.1, CHT PAM inactive, COUP-TFII inh 4.4, GalR3 antag -3.0, NR2E3 ag-2 -5.2 and CHT inh inactive.
For O=C(CN1C(=O)c2ccccc2C1=O)Nc1ccc(Cl)cn1 the results were NR2E3 ag-1 1.1, CHT PAM inactive, COUP-TFII inh -26.6, GalR3 antag 8.3, NR2E3 ag-2 23.8, CHT inh -5.11*, CHT block conf inactive and HEK293 CHT ctr inactive.
OC(c1ccccc1)(c1ccccc1)C1CCN(CCCNc2ccccc2Br)CC1 was read as COUP-TFII inh 7.0.
O=S(=O)(Nc1nc2ccccc2s1)c1ccc(Cl)s1 was read as NR2E3 ag-1 1.7, CHT PAM inactive, COUP-TFII inh 10.7, GalR3 antag -6.3, NR2E3 ag-2 -10.3, CHT inh -5.21*, CHT block conf 55.8%* and HEK293 CHT ctr inactive.
For O=C(OC12CCCN(C1)/C(=C/c1ccncc1)C2)c1ccc(Cl)cc1 (stereo not given) the results were COUP-TFII inh 33.9.
Screening CCOc1ccc(Nc2nc(N)c3ccccc3n2)cc1 returned CHT PAM inactive, COUP-TFII inh -38.9, GalR3 antag -12.6, NR2E3 ag-2 -102.8, CHT inh -5.8*, CHT block conf 47.9%* and HEK293 CHT ctr inactive.
Screening O=C(NNS(=O)(=O)c1ccccc1[N+](=O)[O-])c1cc2ccccc2cc1O returned NR2E3 ag-1 0.2, CHT PAM inactive, COUP-TFII inh -42.8, GalR3 antag -6.7, NR2E3 ag-2 -26.2, CHT inh -7.26*, CHT block conf 62.3%* and HEK293 CHT ctr inactive.
For CCCNC(=O)c1ccccc1NC(=O)c1ccc2c(c1)NC(=O)C(C)S2 (stereo not given) the results were NR2E3 ag-1 4.3, CHT PAM inactive, COUP-TFII inh 2.1, GalR3 antag -2.7, NR2E3 ag-2 -44.3, CHT inh -5.89*, CHT block conf 65.2%* and HEK293 CHT ctr inactive.
`Cc1ccc(Cn2nnc3c2-c2ccccc2S(=O)(=O)N(C(C)(C)C)C3)cc1` gave COUP-TFII inh 6.9.
`COn1c(=O)c(-c2cccs2)[n+]([O-])c2ccccc21` gave NR2E3 ag-1 -2.8, CHT PAM inactive, COUP-TFII inh -20.4, GalR3 antag -2.6, NR2E3 ag-2 -47.0 and CHT inh inactive.
Screening O=C(Nc1ccccc1N1CCOCC1)c1cccc(NS(=O)(=O)c2ccc(F)c(F)c2)c1 returned NR2E3 ag-1 0.0, CHT PAM inactive, COUP-TFII inh -14.5, GalR3 antag -3.8, NR2E3 ag-2 5.3, CHT inh -5.51*, CHT block conf inactive and HEK293 CHT ctr inactive.
Screening O=[N+]([O-])c1ccc(CSc2nnc3ccccn23)cc1 returned NR2E3 ag-1 -4.3, CHT PAM inactive, COUP-TFII inh -3.5, GalR3 antag -1.9, NR2E3 ag-2 -18.6, CHT inh -13.3*, CHT block conf 8.8%* and HEK293 CHT ctr inactive.
Screening CCN1/C(=C2\SC(=S)N(Cc3ccccc3)C2=O)Sc2ccccc21 returned NR2E3 ag-1 1.3, CHT PAM inactive, COUP-TFII inh 4.6, GalR3 antag -1.9, NR2E3 ag-2 8.7 and CHT inh inactive.
CCNc1c(N)c(=O)oc2ccccc12 was read as NR2E3 ag-1 -3.0, CHT PAM inactive, COUP-TFII inh -8.2, GalR3 antag -2.3, NR2E3 ag-2 28.4 and CHT inh inactive.
Screening NS(=O)(=O)c1ccc(CCNS(=O)(=O)c2ccc(Cl)cc2)cc1 returned NR2E3 ag-1 -0.3, CHT PAM inactive, COUP-TFII inh 6.0, GalR3 antag -10.2, NR2E3 ag-2 -4.0 and CHT inh inactive.
`O=C(c1ccc(COc2ccc(Cl)cc2)o1)N1N=C(C(F)F)CC1(O)C(F)F` (stereo not given) gave NR2E3 ag-1 -5.0, CHT PAM inactive, COUP-TFII inh 15.9, GalR3 antag -0.9, NR2E3 ag-2 -25.8 and CHT inh inactive.
For COc1ccc(C2C(C(=O)Nc3c(C)cccc3C)CCC(=O)N2c2ccc(OC)cc2)cc1 (stereo not given) the results were COUP-TFII inh 6.2.
